According to ChEMBL document CHEMBL1158339, “Synthesis and anti-microbial screening of some Schiff bases of 3-amino-6,8-dibromo-2-phenylquinazolin-4(3H)-ones” (2009):
Converted amounts (≈) assume the structure as drawn.

What was measured:
Format in all cases: functional
Aspergillus niger [1] = assay: Antifungal activity against Aspergillus niger ATCC 9029 after 48 hrs by paper disk diffusion technique
Method in brief: (§1)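 Fungal disc diffusion. Autoclaved (120 °C, 30 min) medium is inoculated at 40–50 °C with 1 ml/100 ml of a 10⁵ cfu/ml McFarland-matched suspension and poured to 3–4 mm. Compound-impregnated paper discs in dimethyl formamide are applied. Plates are held 1 h at room temperature, then incubated 48 h at 37 °C.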

Escherichia coli [2] = assay: Antibacterial activity against Escherichia coli ATCC 25922 after 24 hrs by agar streak dilution method; details: ATCC 25922, 24 h
Method in brief: (§2)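 Agar streak dilution MIC. Stock […] in dimethyl formamide. Graded quantities go into molten sterile nutrient agar, poured at 40–50 °C to 3–4 mm depth and left to solidify. Plates are streaked with about 10⁵ cfu/ml bacterial suspension and incubated 24 h at 37 °C. MIC is the lowest concentration with no visible growth.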

Pseudomonas aeruginosa [3] = assay: Antibacterial activity against Pseudomonas aeruginosa ATCC 2853 after 24 hrs by paper disk diffusion technique
Method in brief: (§3)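 Paper disc diffusion. Nutrient agar autoclaved 120 °C, 30 min, then inoculated at 40–50 °C with 1 ml/100 ml of a 10⁵ cfu/ml suspension matched to McFarland standard and poured to 3–4 mm. Discs impregnated with compound in dimethyl formamide are laid on the solidified agar. Plates are held 1 h at room temperature, then 24 h at 37 °C.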

Bacillus cereus [4] = assay: Antibacterial activity against Bacillus cereus ATCC 11778 after 24 hrs by paper disk diffusion technique; method in brief: as §3
Pseudomonas aeruginosa [5] = assay: Antibacterial activity against Pseudomonas aeruginosa ATCC 2853 after 24 hrs by agar streak dilution method; details: ATCC 2853, 24 h; method in brief: as §2
Bacillus cereus [6] = assay: Antibacterial activity against Bacillus cereus ATCC 11778 after 24 hrs by agar streak dilution method; details: ATCC 11778, 24 h; method in brief: as §2
[7] = test system: Staphylococcus epidermidis; assay: Antibacterial activity against Staphylococcus epidermidis ATCC 155 after 24 hrs by agar streak dilution method; details: ATCC 155, 24 h; method in brief: as §2
Aspergillus niger [8] = assay: Antifungal activity against Aspergillus niger ATCC 9029 after 48 hrs by agar streak dilution method; details: ATCC 9029, 48 h
Method in brief: as §2, with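 “Fungal agar” for “Agar”, “dilution.” for “dilution MIC.”, “Sabouraud dextrose” for “nutrient”, “inoculated” for “streaked”, “cfu/ml” for “cfu/ml bacterial”, “48” for “24”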

Aspergillus fumigatus [9] = assay: Antifungal activity against Aspergillus fumigatus ATCC 46645 after 48 hrs by paper disk diffusion technique; method in brief: as §1
[10] = test system: Staphylococcus epidermidis; assay: Antibacterial activity against Staphylococcus epidermidis ATCC 155 after 24 hrs by paper disk diffusion technique; method in brief: as §3
Escherichia coli [11] = assay: Antibacterial activity against Escherichia coli ATCC 25922 after 24 hrs by paper disk diffusion technique; method in brief: as §3
Aspergillus fumigatus [12] = assay: Antifungal activity against Aspergillus fumigatus ATCC 46645 after 48 hrs by agar streak dilution method; details: ATCC 46645, 48 h
Method in brief: as §2, with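 “Fungal agar” for “Agar”, “dilution.” for “dilution MIC.”, “Sabouraud dextrose” for “nutrient”, “inoculated” for “streaked”, “cfu/ml” for “cfu/ml bacterial”, “48” for “24”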

Klebsiella pneumoniae [13] = assay: Antibacterial activity against Klebsiella pneumoniae ATCC 11298 after 24 hrs by agar streak dilution method; details: ATCC 11298, 24 h; method in brief: as §2
Klebsiella pneumoniae [14] = assay: Antibacterial activity against Klebsiella pneumoniae ATCC 11298 after 24 hrs by paper disk diffusion technique; method in brief: as §3
Staphylococcus aureus [15] = assay: Antibacterial activity against Staphylococcus aureus ATCC 9144 after 24 hrs by agar streak dilution method; details: ATCC 9144, 24 h; method in brief: as §2
Micrococcus luteus [16] = assay: Antibacterial activity against Micrococcus luteus ATCC 4698 after 24 hrs by agar streak dilution method; details: NCTC 2665, 24 h; method in brief: as §2
Micrococcus luteus [17] = assay: Antibacterial activity against Micrococcus luteus ATCC 4698 after 24 hrs by paper disk diffusion technique; method in brief: as §3
Staphylococcus aureus [18] = assay: Antibacterial activity against Staphylococcus aureus ATCC 9144 after 24 hrs by paper disk diffusion technique; method in brief: as §3

`COc1cc(/C=N/n2c(-c3ccccc3)nc3c(Br)cc(Br)cc3c2=O)cc(OC)c1OC` was tested, and the “inhibition zone (IZ)” value (Aspergillus niger [1]) was 26 mm, the MIC (Escherichia coli [2]) was 18.2 µg/mL (≈ 31.7 µM) and the “inhibition zone (IZ)” value (Pseudomonas aeruginosa [3]) was 24 mm. The “inhibition zone (IZ)” value (Bacillus cereus [4]) was 23 mm, the MIC (Pseudomonas aeruginosa [5]) was 19.3 µg/mL (≈ 33.7 µM) and the MIC (Bacillus cereus [6]) was 21.7 µg/mL (≈ 37.9 µM). For the same compound, the MIC [7] was 19.1 µg/mL (≈ 33.3 µM), the MIC (Aspergillus niger [8]) was 8.6 µg/mL (≈ 15 µM) and the “inhibition zone (IZ)” value (Aspergillus fumigatus [9]) was 24 mm. For the same compound, the “inhibition zone (IZ)” value [10] was 25 mm, the “inhibition zone (IZ)” value (Escherichia coli [11]) was 27 mm and the MIC (Aspergillus fumigatus [12]) was 10.1 µg/mL (≈ 17.6 µM). The MIC (Klebsiella pneumoniae [13]) was 16.7 µg/mL (≈ 29.1 µM), the “inhibition zone (IZ)” value (Klebsiella pneumoniae [14]) was 28 mm and the MIC (Staphylococcus aureus [15]) was 18.9 µg/mL (≈ 33 µM). For the same compound, the MIC (Micrococcus luteus [16]) was 18.8 µg/mL (≈ 32.8 µM), the “inhibition zone (IZ)” value (Micrococcus luteus [17]) was 24 mm and the “inhibition zone (IZ)” value (Staphylococcus aureus [18]) was 26 mm.

For `O=c1c2cc(Br)cc(Br)c2nc(-c2ccccc2)n1/N=C/c1ccc([N+](=O)[O-])cc1`, the “inhibition zone (IZ)” value (Aspergillus niger [1]) was 24 mm, the MIC (Escherichia coli [2]) was 30.2 µg/mL (≈ 57.2 µM) and the “inhibition zone (IZ)” value (Pseudomonas aeruginosa [3]) was 21 mm. The “inhibition zone (IZ)” value (Bacillus cereus [4]) was 20 mm, the MIC (Pseudomonas aeruginosa [5]) was 34.2 µg/mL (≈ 64.8 µM) and the MIC (Bacillus cereus [6]) was 32.8 µg/mL (≈ 62.1 µM). For the same compound, the MIC [7] was 21.8 µg/mL (≈ 41.3 µM), the MIC (Aspergillus niger [8]) was 14.4 µg/mL (≈ 27.3 µM) and the “inhibition zone (IZ)” value (Aspergillus fumigatus [9]) was 25 mm. The “inhibition zone (IZ)” value [10] was 22 mm, the “inhibition zone (IZ)” value (Escherichia coli [11]) was 23 mm and the MIC (Aspergillus fumigatus [12]) was 10.9 µg/mL (≈ 20.6 µM). For the same compound, the MIC (Klebsiella pneumoniae [13]) was 35.7 µg/mL (≈ 67.6 µM), the “inhibition zone (IZ)” value (Klebsiella pneumoniae [14]) was 20 mm and the MIC (Staphylococcus aureus [15]) was 22.4 µg/mL (≈ 42.4 µM). The MIC (Micrococcus luteus [16]) was 27.4 µg/mL (≈ 51.9 µM), the “inhibition zone (IZ)” value (Micrococcus luteus [17]) was 23 mm and the “inhibition zone (IZ)” value (Staphylococcus aureus [18]) was 22 mm.

`O=c1c2cc(Br)cc(Br)c2nc(-c2ccccc2)n1/N=C/c1ccc(Cl)cc1` was tested, and the “inhibition zone (IZ)” value (Aspergillus niger [1]) was 25 mm, the MIC (Escherichia coli [2]) was 20.2 µg/mL (≈ 39 µM) and the “inhibition zone (IZ)” value (Pseudomonas aeruginosa [3]) was 26 mm. The “inhibition zone (IZ)” value (Bacillus cereus [4]) was 19 mm, the MIC (Pseudomonas aeruginosa [5]) was 22.8 µg/mL (≈ 44 µM) and the MIC (Bacillus cereus [6]) was 36.1 µg/mL (≈ 69.7 µM). For the same compound, the MIC [7] was 25.6 µg/mL (≈ 49.5 µM), the MIC (Aspergillus niger [8]) was 10.2 µg/mL (≈ 19.7 µM) and the “inhibition zone (IZ)” value (Aspergillus fumigatus [9]) was 22 mm. The “inhibition zone (IZ)” value [10] was 20 mm, the “inhibition zone (IZ)” value (Escherichia coli [11]) was 27 mm and the MIC (Aspergillus fumigatus [12]) was 12.6 µg/mL (≈ 24.3 µM). The MIC (Klebsiella pneumoniae [13]) was 21.8 µg/mL (≈ 42.1 µM), the “inhibition zone (IZ)” value (Klebsiella pneumoniae [14]) was 25 mm and the MIC (Staphylococcus aureus [15]) was 28.4 µg/mL (≈ 54.9 µM). For the same compound, the MIC (Micrococcus luteus [16]) was 33.8 µg/mL (≈ 65.3 µM), the “inhibition zone (IZ)” value (Micrococcus luteus [17]) was 23 mm and the “inhibition zone (IZ)” value (Staphylococcus aureus [18]) was 19 mm.

With `COc1cc(/C=N/n2c(-c3ccccc3)nc3c(Br)cc(Br)cc3c2=O)ccc1O` the “inhibition zone (IZ)” value (Aspergillus niger [1]) was 24 mm, the MIC (Escherichia coli [2]) was 31.2 µg/mL (≈ 59 µM) and the “inhibition zone (IZ)” value (Pseudomonas aeruginosa [3]) was 19 mm. The “inhibition zone (IZ)” value (Bacillus cereus [4]) was 17 mm, the MIC (Pseudomonas aeruginosa [5]) was 33.4 µg/mL (≈ 63.1 µM) and the MIC (Bacillus cereus [6]) was 35.1 µg/mL (≈ 66.3 µM). The MIC [7] was 24.2 µg/mL (≈ 45.7 µM), the MIC (Aspergillus niger [8]) was 12.7 µg/mL (≈ 24 µM) and the “inhibition zone (IZ)” value (Aspergillus fumigatus [9]) was 23 mm. For the same compound, the “inhibition zone (IZ)” value [10] was 23 mm, the “inhibition zone (IZ)” value (Escherichia coli [11]) was 24 mm and the MIC (Aspergillus fumigatus [12]) was 15.2 µg/mL (≈ 28.7 µM). The MIC (Klebsiella pneumoniae [13]) was 28.2 µg/mL (≈ 53.3 µM), the “inhibition zone (IZ)” value (Klebsiella pneumoniae [14]) was 23 mm and the MIC (Staphylococcus aureus [15]) was 21.6 µg/mL (≈ 40.8 µM). For the same compound, the MIC (Micrococcus luteus [16]) was 28.1 µg/mL (≈ 53.1 µM), the “inhibition zone (IZ)” value (Micrococcus luteus [17]) was 24 mm and the “inhibition zone (IZ)” value (Staphylococcus aureus [18]) was 23 mm.

With `O=c1c2cc(Br)cc(Br)c2nc(-c2ccccc2)n1/N=C/c1ccccc1` the “inhibition zone (IZ)” value (Aspergillus niger [1]) was 24 mm, the MIC (Escherichia coli [2]) was 33.4 µg/mL (≈ 69.1 µM) and the “inhibition zone (IZ)” value (Pseudomonas aeruginosa [3]) was 19 mm. The “inhibition zone (IZ)” value (Bacillus cereus [4]) was 20 mm, the MIC (Pseudomonas aeruginosa [5]) was 28.7 µg/mL (≈ 59.4 µM) and the MIC (Bacillus cereus [6]) was 29.4 µg/mL (≈ 60.8 µM). The MIC [7] was 33.6 µg/mL (≈ 69.5 µM), the MIC (Aspergillus niger [8]) was 9.7 µg/mL (≈ 20.1 µM) and the “inhibition zone (IZ)” value (Aspergillus fumigatus [9]) was 22 mm. For the same compound, the “inhibition zone (IZ)” value [10] was 18 mm, the “inhibition zone (IZ)” value (Escherichia coli [11]) was 17 mm and the MIC (Aspergillus fumigatus [12]) was 11.1 µg/mL (≈ 23 µM). The MIC (Klebsiella pneumoniae [13]) was 27.7 µg/mL (≈ 57.3 µM), the “inhibition zone (IZ)” value (Klebsiella pneumoniae [14]) was 21 mm and the MIC (Staphylococcus aureus [15]) was 35.4 µg/mL (≈ 73.3 µM). For the same compound, the MIC (Micrococcus luteus [16]) was 31.8 µg/mL (≈ 65.8 µM), the “inhibition zone (IZ)” value (Micrococcus luteus [17]) was 19 mm and the “inhibition zone (IZ)” value (Staphylococcus aureus [18]) was 17 mm.
